From PubChem BioAssay
Rows were chosen to be rich in hits. Some 5.5% of all compounds tested hit in one or more screens of this group.
STAT3 inh – reduces IL-6 driven STAT3 reporter signal | U3A cells, IL-6 STAT3-luciferase reporter, luminescence; host cell line lacks STAT1 | inhibition, % at 5.5 µM | 190,000 tested, 0.89% active | AID 862;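 active = inhibition above the mean inhibition across all screened compounds plus 3 SD, cut at about 44% in these data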;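 note: 0% = DMSO only wells and 100% = 100 µM nifuroxazide control wells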
HSV augment – increases HSV replication in cells; HSV replication augmentation in cells, fold increase; maximum fold increase; 220,000 tested, 0.005% active; in the data active = maximum fold increase above about 1.5; tested in PC3 cells
STAT1 act – STAT1 signaling activation. NIH 3T3 STAT1-luciferase reporter, IFN-gamma, luminescence; 100% = IFN-gamma alone, no compound. activation (% of control), % at 5.5 µM. 200,000 tested, 2.6% active;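 active = activation above the screen-wide mean activation plus 3 SD, cut at about 130% in these data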;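 note: raw ratio to IFN-gamma control signal so 100% means no change and 0% no light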
STAT1 inh – inhibitors of IFN-gamma induced STAT1 signaling; NIH 3T3 STAT1-luciferase reporter, luminescence; inhibition, % at 5.5 µM; 200,000 tested, 0.35% active;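 active = inhibition above a set limit, the mean inhibition across all tested compounds plus 3 SD, cut at about 34% in these data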;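 note: 0% = IFN-gamma with DMSO and 100% = IFN-gamma with 300 µM nifuroxazide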
STAT3 act – increases IL-6 driven STAT3 reporter signal. activation (% of control), % at 5.6 µM. 190,000 tested, 0.91% active. U3A cells, IL-6 STAT3-luciferase reporter, luminescence; 100% = signal with IL-6 EC80 alone;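 active = activation above the screen-wide mean of compound activation plus 3 SD, cut at about 130% in these data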;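 note: 0% = background luminescence of wells with medium and substrate only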
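Material: human STAT1-deficient U3A cells with stable STAT3-luciferase reporter / Probe or stimulus: IL-6 stimulus at 33 ng/mL final / Schedule: 1 h compound pre-exposure, 6 h IL-6 stimulation, 37 °C / Technique: luminescence / Read-out basis: percent of IL-6-only median luminescence / Control set: IL-6-only high control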
KCC2 mod – KCC2 (human) Cl- transport modulation; 190,000 tested, 2.2% active; KCC2 cells, thallium flux FluoZin-2 fluorescence; AID 1456; B-score of Tl+ flux slope (higher = more flux/activation; lower = inhibition) at 10 µM;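 active = thallium flux slope and its plate-corrected score both differing from the plate sample mean at a set confidence after two filtering rounds, in either direction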;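 note: slope of fluorescence scaled to starting intensity during 10 to 20 s after thallium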
STAT1 act conf – STAT1 activation, confirmation assay | shares compounds with STAT1 act | NIH 3T3 STAT1-luciferase reporter, IFN-gamma potentiation, luminescence; 100% = IFN-gamma EC80 alone, no compound | activation (% of control), % at 5.7 µM | 1,200 tested, 97% active;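 active = activation above a set limit carried over from the earlier primary STAT1 screen, cut at about 140% in these data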;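 note: simple ratio to median IFN-gamma plus DMSO wells so 0% means no light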
NFkB act STAT1ct – NF-kappaB activation in STAT1 activator counter-screen; shares compounds with STAT1 act; HEK293T NF-kB luciferase reporter, TNF-alpha stimulated, luminescence; 100% = TNF-alpha with vehicle only; activation (% of control), % at 5.7 µM; 1,200 tested, 43% active; AID 1306;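 active = activation above the mean of solvent-only control wells plus 3 SD, set per campaign, cut at about 130% in these data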;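 note: TNF-alpha given at a submaximal dose yielding about 80% of full reporter signal; values are well signal over median control so 100% means no change and 0% no light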
STAT3 act STAT1c – human STAT3 activation in STAT1 activator counter-screen. U3A cells STAT3-luciferase reporter, IL-6, luminescence; cells lack STAT1; 100 = IL-6 alone, no compound effect. 1,200 tested, 46% active. AID 1316. activation (% of control), % at 5.7 µM. shares compounds with STAT1 act;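 active = activation above the solvent-only control well mean plus 3 SD, set per plate batch, cut at about 110% in these data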;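 note: 0% = no luminescence and 100% = median IL-6 plus DMSO wells; higher means more STAT3 reporter activation so hits are non-selective activators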
Starred values were filed as active, the others as inactive.

Results for C/C(=N\NC(=O)c1nn(C)c(C)c1Br)c1ccc(NC(=O)c2ccccc2F)cc1 ?
STAT3 inh: 26.4; HSV augment: inactive; STAT1 act: 156.2*; STAT1 inh: -62.3; STAT3 act: 79.9; KCC2 mod: 0.544; STAT1 act conf: 123.3; NFkB act STAT1ct: 118.1; STAT3 act STAT1c: 89.1

Results for N#CCc1ccc(NC(=O)/C=C/c2ccc([N+](=O)[O-])o2)cc1 ?
STAT3 inh: 23.3; HSV augment: inactive; STAT1 act: 311.9*; STAT1 inh: -231.0; STAT3 act: 83.4; STAT1 act conf: 129.6*; NFkB act STAT1ct: 154.8*; STAT3 act STAT1c: 101.9

How did O=C(NC1CCCCC1)N(Cc1ccccc1)Cc1ccco1 do in these assays?
STAT3 inh: 3.1; HSV augment: inactive; STAT1 act: 97.1; STAT1 inh: 3.1; STAT3 act: 100.7

Results for C(=N\Nc1nc2ccccc2s1)/c1ccc2c(c1)OCO2 ?
STAT3 inh: -26.8; HSV augment: inactive; STAT1 act: 208.6*; STAT1 inh: -119.4; STAT3 act: 117.8; KCC2 mod: -0.0244; STAT1 act conf: 271.9*; NFkB act STAT1ct: 123.2; STAT3 act STAT1c: 123.9*

What do the screens show for `O=C(Cc1cccs1)Nc1cccc([N+](=O)[O-])c1`?
STAT3 inh: 2.8; HSV augment: inactive; STAT1 act: 97.1; STAT1 inh: 1.7; STAT3 act: 103.5; KCC2 mod: 0.0176

How did COC(=O)Cc1ccc2sc(-c3ccccc3)nc2c1 do in these assays?
STAT3 inh: 8.6; HSV augment: inactive; STAT1 act: 156.7*; STAT1 inh: -63.7; STAT3 act: 91.3; KCC2 mod: -1.05; STAT1 act conf: 182.6*; NFkB act STAT1ct: 107.2; STAT3 act STAT1c: 96.6

How did CCN(CC)C(CNS(=O)(=O)c1ccc(Cl)cc1)c1ccccc1 (stereo unspecified) do in these assays?
STAT3 inh: 3.3; HSV augment: inactive; STAT1 act: 92.5; STAT1 inh: 5.1; STAT3 act: 101.2; KCC2 mod: -0.643

Results for Cc1ccc(NC(=O)c2noc3c2CCCCC3)cc1 ?
STAT3 inh: 12.9; HSV augment: inactive; STAT1 act: 155.6*; STAT1 inh: -60.6; STAT3 act: 92.2; KCC2 mod: 1.18; STAT1 act conf: 243.0*; NFkB act STAT1ct: 135.8*; STAT3 act STAT1c: 104.8

Results for CN1/C(=C\C(=O)c2cccnc2)C(C)(C)c2ccccc21 ?
STAT3 inh: -26.2; HSV augment: inactive; STAT1 act: 110.3; STAT1 inh: -11.4; STAT3 act: 126.2; KCC2 mod: -0.651

Results for c1ccc2sc(Nc3nc4cc5c(cc4s3)OCO5)nc2c1 ?
STAT3 inh: 0.2; HSV augment: inactive; STAT1 act: 187.0*; STAT1 inh: -97.6; STAT3 act: 99.8; KCC2 mod: 2.43; STAT1 act conf: 264.0*; NFkB act STAT1ct: 149.4*; STAT3 act STAT1c: 123.8*

What do the screens show for `COc1ccc(CNc2nc3nc(C)cc(C)n3n2)cc1`?
STAT3 inh: -10.4; HSV augment: inactive; STAT1 act: 107.8; STAT1 inh: -8.6; STAT3 act: 111.3; KCC2 mod: 0.618

Results for CCC(=O)Nc1ccc(C(=O)N/N=C/c2ccccc2[N+](=O)[O-])cc1 ?
STAT3 inh: -0.1; HSV augment: inactive; STAT1 act: 102.8; STAT1 inh: -3.1; STAT3 act: 108.9; KCC2 mod: 0.83

Results for Cc1coc2c1C(=O)C(=O)c1c-2ccc2c1CCCC2(C)C ?
HSV augment: inactive; STAT1 act: 117.4; STAT1 inh: -20.4; KCC2 mod: -0.0544

What do the screens show for `CCC(C)n1c(SCC(=O)Nc2cc(C)on2)nc2ccccc2c1=O` (stereo unspecified)?
STAT3 inh: -7.8; HSV augment: inactive; STAT1 act: 87.5; STAT1 inh: 14.1; STAT3 act: 108.6; KCC2 mod: 1.07

Results for N=c1oc2cc(O)ccc2cc1C(=O)Nc1nc2ccccc2s1 ?
STAT3 inh: -38.9; HSV augment: inactive; STAT1 act: 168.0*; STAT1 inh: -74.7; STAT3 act: 127.5; KCC2 mod: 0.029; STAT1 act conf: 194.5*; NFkB act STAT1ct: 111.8; STAT3 act STAT1c: 151.6*

How did Cc1ccc(-n2ncc3c(NCc4ccco4)ncnc32)cc1C do in these assays?
STAT3 inh: 8.1; HSV augment: inactive; STAT1 act: 154.1*; STAT1 inh: -58.5; STAT3 act: 99.5; KCC2 mod: -0.11; STAT1 act conf: 180.8*; NFkB act STAT1ct: 140.3*; STAT3 act STAT1c: 105.7

What do the screens show for `COc1ccc2cc3c(N)c(C(=O)N4CCCC4)sc3nc2c1`?
STAT3 inh: 17.7; HSV augment: inactive; STAT1 act: 156.8*; STAT1 inh: -62.2; STAT3 act: 90.3; KCC2 mod: -0.426; STAT1 act conf: 116.8; NFkB act STAT1ct: 106.5; STAT3 act STAT1c: 99.4

Results for CCOc1cc(/C=C(\CC(=O)O)c2nc3ccccc3s2)ccc1OC ?
STAT3 inh: 4.0; HSV augment: inactive; STAT1 act: 86.5; STAT1 inh: 14.1; STAT3 act: 98.5; KCC2 mod: 1.41

How did CC12CCC(C(=O)Nc3cc(Cl)ccc3Cl)(C/C1=N\O)C2(C)C (stereo unspecified) do in these assays?
STAT3 inh: 8.4; HSV augment: inactive; STAT1 act: 101.6; STAT1 inh: -1.7; STAT3 act: 96.0; KCC2 mod: -2.37

Results for COc1ccc(NC(=O)c2noc3c2CCCCC3)cc1 ?
STAT3 inh: 17.7; HSV augment: inactive; STAT1 act: 168.8*; STAT1 inh: -77.9; STAT3 act: 91.3; KCC2 mod: 0.495; STAT1 act conf: 211.7*; NFkB act STAT1ct: 138.4*; STAT3 act STAT1c: 102.5

Results for CCOC(=O)c1[nH]c2ccccc2c1NC(=O)CN(C)C ?
STAT3 inh: -2.6; HSV augment: inactive; STAT1 act: 94.8; STAT1 inh: 5.6; STAT3 act: 106.3

What do the screens show for `CCc1ccc(NC(=O)c2noc3c2CCCCC3)cc1`?
STAT3 inh: 4.7; STAT1 act: 164.5*; STAT1 inh: -66.8; STAT3 act: 101.6; KCC2 mod: 0.626; STAT1 act conf: 218.9*; NFkB act STAT1ct: 144.0*; STAT3 act STAT1c: 111.8*

Results for CCOc1nc(-c2ccc(OC)cc2)ccc1-c1noc(-c2cccnc2)n1 ?
STAT3 inh: -7.5; STAT1 act: 104.2; STAT1 inh: -4.6; STAT3 act: 108.6; KCC2 mod: -0.0632
